Legend:
[1] = system: Human immunodeficiency virus; test: Antiviral activity against wild type HIV HXB2 in human MT4 cells assessed as protection against virus-induced cell death after 5 days by MTT assay; format: functional, organism-based; details: Human immunodeficiency virus 1, MT4, 120 h
[2] = system: Human immunodeficiency virus; test: Antiviral activity against […] HIV HXB2 with reverse transcriptase […]/Tyr181Cys mutation in human MT4 cells assessed as protection against virus-induced cell death after 5 days by MTT assay; format: functional, organism-based; details: Human immunodeficiency virus 1, MT4, 120 h
[3] = molecular target: Human immunodeficiency virus type 1 reverse transcriptase (Human immunodeficiency virus 1, UniProt Q72547); test: Inhibition of RNA-dependent DNA polymerase activity of wild type HIV1 reverse transcriptase by SPA
[4] = molecular target: Human immunodeficiency virus type 1 reverse transcriptase (Human immunodeficiency virus 1, UniProt Q72547, K103N/Y181C); test: Inhibition of RNA-dependent DNA polymerase activity of HIV1 reverse transcriptase Lys103Asn/Tyr181Cys mutant by SPA
[5] = system: Human immunodeficiency virus; test: Antiviral activity against NNRTI-resistant HIV HXB2 isolate 17 with reverse transcriptase A98, K103, Y181 mutation in human MT4 cells assessed as protection against virus-induced cell death after 5 days by MTT assay; format: functional, organism-based; details: Human immunodeficiency virus 1, MT4, 120 h
[6] = system: Human immunodeficiency virus; test: Antiviral activity against NNRTI-resistant HIV HXB2 with reverse transcriptase 138K mutation in human MT4 cells assessed as protection against virus-induced cell death after 5 days by MTT assay; format: functional, organism-based; details: Human immunodeficiency virus 1, MT4, 120 h
Procedure, shortened: (§1)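 MT4 cells in log-phase growth (2 × 10⁶) infected with HXB2-strain HIV at 0.0001 infectious units/cell for 1 h at 37 °C, washed in PBS, then plated at 3.5 × 10⁴ cells/well. Serial 2-fold dilutions, four replicates, final 625-1.22 nM, in RPMI 1640/10% FCS. Incubated 5 days at 37 °C, 5% CO₂. MTT added for 2 h, absorbance read at 540/690 nm. % protection vs uninfected and virus controls; IC50 taken from plot against log concentration.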

[7] = system: Human immunodeficiency virus; test: Antiviral activity against NNRTI-resistant HIV HXB2 with reverse transcriptase 101E mutation in human MT4 cells assessed as protection against virus-induced cell death after 5 days by MTT assay; format: functional, organism-based; details: Human immunodeficiency virus 1, MT4, 120 h; procedure, shortened: as §1
[8] = system: Human immunodeficiency virus; test: Antiviral activity against NNRTI-resistant HIV HXB2 with reverse transcriptase 100I mutation in human MT4 cells assessed as protection against virus-induced cell death after 5 days by MTT assay; format: functional, organism-based; details: Human immunodeficiency virus 1, MT4, 120 h; procedure, shortened: as §1
[9] = system: Human immunodeficiency virus; test: Antiviral activity against NNRTI-resistant HIV HXB2 isolate 20 with reverse transcriptase K103, Y181 mutation in human MT4 cells assessed as protection against virus-induced cell death after 5 days by MTT assay; format: functional, organism-based; details: Human immunodeficiency virus 1, MT4, 120 h
[10] = Volume of distribution at steady state in dog at 0.5 mg/kg, iv; details: in vivo, read-out: Vdss
[11] = Half life in rat at 0.5 mg/kg, iv; details: in vivo
[12] = Clearance in rat at 0.5 mg/kg, iv; details: in vivo
[13] = Half life in dog at 0.5 mg/kg, iv; details: in vivo
[14] = system: Human immunodeficiency virus; test: Antiviral activity against NNRTI-resistant HIV HXB2 isolate 21 with reverse transcriptase K103, V179, Y181 mutation in human MT4 cells assessed as protection against virus-induced cell death after 5 days by MTT assay; format: functional, organism-based; details: Human immunodeficiency virus 1, MT4, 120 h
[15] = Half life in monkey at 0.5 mg/kg, iv; details: rhesus monkey, in vivo
[16] = system: Human immunodeficiency virus; test: Antiviral activity against wild type HIV HXB2 in human MT4 cells assessed as protection against virus-induced cell death after 5 days by MTT assay in presence of 40% human serum; format: functional, organism-based; details: Human immunodeficiency virus 1, MT4, 120 h
[17] = system: Human immunodeficiency virus; test: Antiviral activity against NNRTI-resistant HIV HXB2 with reverse transcriptase 188H mutation in human MT4 cells assessed as protection against virus-induced cell death after 5 days by MTT assay; format: functional, organism-based; details: Human immunodeficiency virus 1, MT4; procedure, shortened: as §1
[18] = system: Human immunodeficiency virus; test: Antiviral activity against NNRTI-resistant HIV HXB2 isolate 16 with reverse transcriptase K103, P225 mutation in human MT4 cells assessed as protection against virus-induced cell death after 5 days by MTT assay; format: functional, organism-based; details: Human immunodeficiency virus 1, MT4, 120 h
[19] = Volume of distribution at steady state in monkey at 0.5 mg/kg, iv; details: rhesus monkey, in vivo, read-out: Vdss
[20] = system: Human immunodeficiency virus; test: Antiviral activity against NNRTI-resistant HIV HXB2 with reverse transcriptase 106A mutation in human MT4 cells assessed as protection against virus-induced cell death after 5 days by MTT assay; format: functional, organism-based; details: Human immunodeficiency virus 1, MT4, 120 h; procedure, shortened: as §1
[21] = system: Human immunodeficiency virus; test: Antiviral activity against NNRTI-resistant HIV HXB2 with reverse transcriptase 190S mutation in human MT4 cells assessed as protection against virus-induced cell death after 5 days by MTT assay; format: functional, organism-based; details: Human immunodeficiency virus 1, MT4, 120 h; procedure, shortened: as §1
[22] = system: Human immunodeficiency virus; test: Antiviral activity against NNRTI-resistant HIV HXB2 with reverse transcriptase 225H mutation in human MT4 cells assessed as protection against virus-induced cell death after 5 days by MTT assay; format: functional, organism-based; details: Human immunodeficiency virus 1, MT4; procedure, shortened: as §1
[23] = system: Human immunodeficiency virus; test: Antiviral activity against NNRTI-resistant HIV HXB2 isolate 29 with reverse transcriptase K103, Y181 mutation in human MT4 cells assessed as protection against virus-induced cell death after 5 days by MTT assay; format: functional, organism-based; details: Human immunodeficiency virus 1, MT4, 120 h
[24] = Clearance in dog at 0.5 mg/kg, iv; details: in vivo
[25] = Clearance in monkey at 0.5 mg/kg, iv; details: rhesus monkey, in vivo
[26] = Volume of distribution at steady state in rat at 0.5 mg/kg, iv; details: in vivo, read-out: Vdss
[27] = system: Human immunodeficiency virus; test: Antiviral activity against NNRTI-resistant HIV HXB2 with reverse transcriptase 103N mutation in human MT4 cells assessed as protection against virus-induced cell death after 5 days by MTT assay; format: functional, organism-based; details: Human immunodeficiency virus 1, MT4, 120 h; procedure, shortened: as §1
[28] = system: Human immunodeficiency virus; test: Antiviral activity against NNRTI-resistant HIV HXB2 with reverse transcriptase 181C mutation in human MT4 cells assessed as protection against virus-induced cell death after 5 days by MTT assay; format: functional, organism-based; details: Human immunodeficiency virus 1, MT4, 120 h; procedure, shortened: as §1
[29] = system: Human immunodeficiency virus; test: Antiviral activity against NNRTI-resistant HIV HXB2 with reverse transcriptase 179D mutation in human MT4 cells assessed as protection against virus-induced cell death after 5 days by MTT assay; format: functional, organism-based; details: Human immunodeficiency virus 1, MT4, 120 h; procedure, shortened: as §1
[30] = system: Human immunodeficiency virus; test: Antiviral activity against NNRTI-resistant HIV HXB2 with reverse transcriptase 181I mutation in human MT4 cells assessed as protection against virus-induced cell death after 5 days by MTT assay; format: functional, organism-based; details: Human immunodeficiency virus 1, MT4, 120 h; procedure, shortened: as §1
[31] = system: Human immunodeficiency virus; test: Antiviral activity against NNRTI-resistant HIV HXB2 with reverse transcriptase 108I mutation in human MT4 cells assessed as protection against virus-induced cell death after 5 days by MTT assay; format: functional, organism-based; details: Human immunodeficiency virus 1, MT4, 120 h; procedure, shortened: as §1
[32] = system: Human immunodeficiency virus; test: Antiviral activity against NNRTI-resistant HIV HXB2 with reverse transcriptase 227L mutation in human MT4 cells assessed as protection against virus-induced cell death after 5 days by MTT assay; format: functional, organism-based; details: Human immunodeficiency virus 1, MT4, 120 h; procedure, shortened: as §1
[33] = system: Human immunodeficiency virus; test: Antiviral activity against NNRTI-resistant HIV HXB2 with reverse transcriptase 190A mutation in human MT4 cells assessed as protection against virus-induced cell death after 5 days by MTT assay; format: functional, organism-based; details: Human immunodeficiency virus 1, MT4, 120 h; procedure, shortened: as §1
[34] = system: Human immunodeficiency virus; test: Antiviral activity against NNRTI-resistant HIV HXB2 with reverse transcriptase 236L mutation in human MT4 cells assessed as protection against virus-induced cell death after 5 days by MTT assay; format: functional, organism-based; details: Human immunodeficiency virus 1, MT4, 120 h; procedure, shortened: as §1
[35] = molecular target: Human immunodeficiency virus type 1 reverse transcriptase (Human immunodeficiency virus 1, UniProt Q72547, K103N); test: Inhibition of RNA-dependent DNA polymerase activity of HIV1 reverse transcriptase Lys103Asn mutant by SPA
[36] = Inhibition of RNA-dependent DNA polymerase activity of HIV1 reverse transcriptase Tyr181Cys mutant by SPA; parameters: species or system Human immunodeficiency virus 1
Procedure, shortened: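 Purified recombinant RT (1-3 nM final) with 18nt biotinylated DNA primer (32 nM) on a 47nt RNA template (64 nM). Run 30 min at 30 °C, stopped with EDTA, product captured on streptavidin SPA beads. IC50 by sigmoidal regression.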

N#Cc1cc(Cl)cc(Oc2c(Br)ccc(Cc3n[nH]c4ncccc34)c2F)c1
EC50 [1]: 1 nM
EC50 [2]: 12 nM
IC50 [3]: 8 nM

Cn1ccc2c(Cc3ccc(Br)c(Oc4cc(Cl)cc(C#N)c4)c3F)n[nH]c2c1=O
EC50 [1]: 4 nM
EC50 [2]: 97 nM
IC50 [4]: 12 nM
IC50 [3]: 8 nM

N#Cc1cc(Cl)cc(Oc2c(Br)ccc(Cc3n[nH]c4nccnc34)c2F)c1
EC50 [1]: < 25 nM
EC50 [2]: > 100 nM
IC50 [4]: 14 nM
IC50 [3]: 3 nM

N#Cc1cc(Cl)cc(Oc2c(Cl)ccc(Cc3n[nH]c4nnccc34)c2F)c1
IC50 [5]: 5 nM
EC50 [6]: 2 nM
EC50 [7]: 2 nM
EC50 [8]: < 1 nM
IC50 [9]: 4 nM
Vd [10]: 0.99 L/kg
EC50 [1]: 1 nM
half-life [11]: 4.2 h
clearance [12]: 2.9 mL/min/kg
half-life [13]: 5.6 h
IC50 [14]: 3 nM
half-life [15]: 12.2 h
EC50 [16]: 5 nM
EC50 [17]: < 1 nM
IC50 [18]: 3 nM
Vd [19]: 1.21 L/kg
EC50 [20]: 2 nM
EC50 [21]: < 1 nM
EC50 [22]: < 1 nM
IC50 [23]: 2 nM
clearance [24]: 4.6 mL/min/kg
clearance [25]: 1.3 mL/min/kg
Vd [26]: 0.91 L/kg
EC50 [27]: < 1 nM

N#Cc1cc(Cl)cc(Oc2c(Br)ccc(Cc3n[nH]c4c(N)cccc34)c2F)c1
EC50 [1]: 8 nM
EC50 [2]: 84 nM
IC50 [4]: 22 nM
IC50 [3]: 24 nM

O=C1Nc2ccc(Cl)cc2[C@@](C#CC2CC2)(C(F)(F)F)O1 [EFAVIRENZ]
EC50 [28]: 3 nM
EC50 [6]: 2 nM
EC50 [7]: 12 nM
EC50 [8]: 7 nM
EC50 [29]: 8 nM
EC50 [30]: 2 nM
EC50 [31]: 3 nM
EC50 [16]: 18 nM
EC50 [17]: 4 nM
EC50 [20]: 6 nM
EC50 [21]: > 100 nM
EC50 [22]: 1 nM
EC50 [32]: 1 nM
EC50 [33]: 6 nM
EC50 [34]: < 1 nM
EC50 [27]: 66 nM

Cc1cc(C#N)cc(Oc2ccc(Cc3n[nH]c4nnccc34)cc2Br)c1
IC50 [35]: 120 nM
EC50 [1]: 17 nM
EC50 [2]: > 100 nM
IC50 [36]: 800 nM

Cc1cc(C#N)cc(C)c1Oc1nc(Nc2ccc(C#N)cc2)nc(N)c1Br [ETRAVIRINE]
IC50 [5]: 14 nM
IC50 [9]: 7 nM
IC50 [14]: 17 nM
IC50 [18]: 1 nM
IC50 [23]: 3 nM

N#Cc1cc(Cl)cc(Oc2c(Br)ccc(Cc3n[nH]c4cnccc34)c2F)c1
EC50 [1]: 2 nM
EC50 [2]: 18 nM
IC50 [4]: 9 nM
IC50 [3]: 5 nM

N#Cc1cc(C#N)cc(Oc2c(Br)ccc(Cc3n[nH]c4nnccc34)c2F)c1
EC50 [1]: 1 nM
EC50 [2]: 3 nM

N#Cc1cc(Cl)cc(Oc2c(Br)ccc(Cc3n[nH]c4c(C#N)cccc34)c2F)c1
EC50 [1]: 5 nM
EC50 [2]: 53 nM
IC50 [4]: 15 nM
IC50 [3]: 24 nM

— ChEMBL document CHEMBL1140225, “Design of annulated pyrazoles as inhibitors of HIV-1 reverse transcriptase” (J Med Chem, 2008)
